Hits are enriched below; roughly 2% of the tested compounds scored in any of these assays.
XiGFP reactiv: activators of inactive X chromosome reactivation, primary screen, imaging, XiGFP fibroblasts, GFP high-content imaging, set 2. XiGFP mouse fibroblasts, % GFP-positive cells imaging, 3 d; cells co-treated with 5-aza-dC sensitizer; scaled so ellipticine positive control = 100%. activation, % at 7.58 µM. 360,000 tested, 0.055% active;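 active = mean normalized replicate activation at least 10% and every replicate at or above 10%; inconclusive = only one of the two criteria met; inactive = mean below 10% and not all replicates reach 10%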
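material = 68-5-11 XiGFP fibroblast line | medium = DMEM plus 5-aza-dC sensitizer | schedule = 3 days compound exposure | benchmarks = positive control ellipticine, 6 µM final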
RAD54 branch: inhibitors of human RAD54 branch migration, primary screen, biochemical, fluorescence, single point; DNA repair and recombination protein RAD54-like (Homo sapiens), Q92698; RAD54 Holliday junction branch migration, FAM/BHQ fluorescence; inhibition, % at 10.4 µM; 360,000 tested, 0.14% active; AID 602329, 2012;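 active = mean normalized replicate activity at least 40 and at least half of replicates scoring 40 or more; inconclusive = only one of the two criteria met; inactive = mean below 40 and under half of replicates reaching 40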;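 also: inhibitors cause a drop in the FAM fluorescence signal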
E-selectin induc: E-selectin induction in HUVECs, primary screen, imaging, HUVEC, immunofluorescence imaging, single point | normalized: neutral wells 0, TNF-alpha wells 100 | activation, % at 7.58 µM | P16581 | 260,000 tested, 0.37% active;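 active = mean E-selectin-positive cell signal at least 10% of the positive control, reached in at least 60% of replicates, without over 20% cell loss; inconclusive = no rule given, readout overlaps actives, possibly toxicity-flagged; inactive = the rest, including those meeting only one limit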
Target sequence (P16581 whole entry, looked up): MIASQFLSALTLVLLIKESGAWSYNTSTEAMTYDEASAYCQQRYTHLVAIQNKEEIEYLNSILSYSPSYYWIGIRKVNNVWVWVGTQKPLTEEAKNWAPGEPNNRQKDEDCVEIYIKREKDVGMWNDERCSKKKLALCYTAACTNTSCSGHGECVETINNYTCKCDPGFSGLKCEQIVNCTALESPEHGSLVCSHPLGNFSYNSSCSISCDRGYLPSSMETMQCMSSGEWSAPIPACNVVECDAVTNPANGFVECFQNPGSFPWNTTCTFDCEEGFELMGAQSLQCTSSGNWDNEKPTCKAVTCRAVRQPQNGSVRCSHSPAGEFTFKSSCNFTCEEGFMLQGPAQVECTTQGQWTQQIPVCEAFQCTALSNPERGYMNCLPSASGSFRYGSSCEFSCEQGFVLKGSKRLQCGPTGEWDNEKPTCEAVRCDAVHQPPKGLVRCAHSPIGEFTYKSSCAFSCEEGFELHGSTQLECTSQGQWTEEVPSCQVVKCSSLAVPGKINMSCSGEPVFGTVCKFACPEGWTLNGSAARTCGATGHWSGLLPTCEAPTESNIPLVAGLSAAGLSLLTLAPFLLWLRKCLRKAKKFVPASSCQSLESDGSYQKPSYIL
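Test system – human umbilical vein endothelial cells (HUVEC), E-selectin induction · Input – 3,000 HUVEC seeded per well · Buffer or medium – EGM-2, gelatin · Compound dosing – single-point compound dose · Detection – immunofluorescence imaging · Measure – percent E-selectin-positive cells · Controls – TNF-alpha high, DMSO low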
RAD52 anneal inh: RAD52 DNA annealing inhibitors, primary screen, biochemical, FRET, single point, set 2 | inhibition, % at 18.7 µM | 360,000 tested, 0.46% active | recombinant RAD52 DNA annealing, FRET fluorescence | DNA repair protein RAD52 homolog (Homo sapiens), P43351 | AID 651710, 2012;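 active = every replicate showing at least 50% inhibition; inconclusive = mean inhibition at least 50% but not in every replicate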
PglD inh: C. jejuni PglD acetyltransferase inhibitors, primary screen, biochemical, DTNB colorimetric, single point. UDP-N-acetylbacillosamine N-acetyltransferase PglD (Campylobacter jejuni). purified PglD enzyme, DTNB colorimetric CoA detection. inhibition, % at 12.5 µM. 360,000 tested, 0.098% active. AID 602405, 2012; in the data active = inhibition above about 16%, passing the limit was not always enough; inconclusive = no clear call, values can overlap the other calls
rRNA inh HTS: reduced GFP signal of wild-type E. coli, primary screen, bacterial rRNA inhibitor project, GFP/RFP fluorescence, OD600, single point; 350,000 tested, 1.6% active; E. coli WT GFP vs humanized-ribosome RFP mutants, 24 h; active compounds read low; DMSO median 0, no signal -100; GFP signal change (wild-type ribosome), % (concentration not given with the values);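 active = significant combined selectivity score with lowered wild-type GFP, culture density cut under 30%, mutant RFP and density less affected; inactive = any of these conditions unmet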
Each line names hits and unclear results; the compound was inactive in the other large screens.

C[C@H](CO)N1C[C@H](C)[C@@H](CN(C)C(=O)CN(C)C)Oc2cc(C#Cc3ccccc3)ccc2S1(=O)=O	none
COc1ccccc1NC(=O)Nc1nn(C)c2cccc(N(C)C)c12	rRNA inh HTS -30 (no result: RAD54 branch, E-selectin induc, PglD inh)
CC1=[N+](C)c2c(ccc3cccnc23)C1(C)C	XiGFP reactiv inconclusive, E-selectin induc 196 (no result: RAD54 branch, PglD inh)
COc1ccc2c3c(n(C)c2c1)[C@@H](CO)NCC31CN(Cc2ccc(-c3ccccn3)cc2)C1	RAD52 anneal inh 96 (no result: RAD54 branch, PglD inh)
C[C@H]1CN([C@@H](C)CO)C(=O)Cc2cc(NC(=O)C3CC3)ccc2O[C@H]1CN(C)Cc1ccncc1	none (no result: RAD54 branch, RAD52 anneal inh, PglD inh)
COc1cccc(NC(=O)C2CCC(CNS(=O)(=O)c3cccc4cccnc34)CC2)c1 (stereo unspecified)	rRNA inh HTS -26
COc1ccc(-c2ccc(SCC(=O)c3ccc(F)cc3)nn2)cc1OC	none
CSc1nc(SC(C)C(=O)O)c2c3c(sc2n1)COC(C)(C)C3 (stereo unspecified)	rRNA inh HTS -23.1 (no result: E-selectin induc)
Brc1ccc(/C=N/n2cnnc2)s1	rRNA inh HTS -50.7 (no result: RAD54 branch, PglD inh)
C[C@@H]1CN([C@H](C)CO)C(=O)c2c(c3ccccc3n2C)-c2ccccc2CO[C@@H]1CN(C)C(=O)[C@H](Cc1ccccc1)N(C)C	RAD52 anneal inh 51
COc1cccc(S(=O)(=O)N[C@H]2C=C[C@@H](CC(=O)NCc3ccc(Cl)cc3)O[C@H]2CO)c1	none
O=C(/C=C\Nc1ccc(S(=O)(=O)Nc2ncccn2)cc1)c1cccc2ccccc12	rRNA inh HTS -20 (no result: RAD54 branch, E-selectin induc, PglD inh)
CN(C)CCN(C(=O)c1ccc(C(=O)c2ccccc2)cc1)c1nc2cc3c(cc2s1)OCCO3	RAD52 anneal inh 63.1
COc1ccc(-c2nn(-c3ccccc3)cc2/C=N/N2C(=O)CSC2=S)cc1	none (no result: XiGFP reactiv, E-selectin induc, RAD52 anneal inh, rRNA inh HTS)
COc1ccccc1-c1ccc([C@@H]2[C@@H](C#N)N(C(=O)NC3CCCC3)[C@@H]2CO)cc1	none (no result: RAD54 branch, PglD inh)
COc1cccc(CNC(=O)c2cc3c(c(-c4cccc(-c5ccc(C#N)cc5)c4)n2)[C@H](CCO)N([S@@](=O)C(C)(C)C)C3)c1	E-selectin induc 60.0
COc1ccc2c3c(n(C)c2c1)[C@@H](CO)N(CC1CC1)CC31CCN(C(=O)CN(C)C)CC1	RAD52 anneal inh 72.6 (no result: RAD54 branch, PglD inh)
COc1cccc(NC(=O)Nc2ccc3c(c2)C(=O)N(C)C[C@H](OC)[C@@H](C)CN(C)[C@@H](C)CO3)c1	RAD52 anneal inh 79
CCOc1ccc2ccc(OCC)c(/C=N/n3cnnc3)c2c1	rRNA inh HTS -27
Cc1noc(C)c1NC(=O)Nc1cccc2c1O[C@@H](CN(C)Cc1ccc(C(F)(F)F)cc1)[C@H](C)CN([C@@H](C)CO)C2=O	E-selectin induc 252
Cc1ccc([C@@H]2CC=C(C(=O)O)CN2S(=O)(=O)c2ccccc2C)cc1	rRNA inh HTS -25
COc1cccc(S(=O)(=O)Nc2ccc3c(c2)[C@@H]2C[C@@H](CC(=O)NCc4ccccc4F)O[C@@H](CO)[C@@H]2O3)c1	none (no result: E-selectin induc)
C[C@H]1CN([C@@H](C)CO)C(=O)c2cccc(NC(=O)Nc3ccc(F)cc3)c2O[C@@H]1CN(C)Cc1ccncc1	none
N=C1S/C(=C\c2ccco2)C(=O)N1c1ccc2c(c1)OCO2	rRNA inh HTS -43 (no result: E-selectin induc)
COc1ccc(-c2nc3ccc(Br)cn3c2Cc2cccc(Cl)c2)cc1OC	rRNA inh HTS -27
Cc1cccc(C(=O)NC(C(=O)Nc2nc(-c3ccccn3)cs2)C(C)C)c1 (stereo unspecified)	rRNA inh HTS -34.7 (no result: RAD54 branch, PglD inh)
COc1ccc(C#Cc2ccc([C@H]3[C@@H](CO)N4CCCCN(C(=O)Nc5ccc(F)cc5)C[C@H]34)cc2)cc1	none
CCC(=O)N1CCN(c2ccnc3cc(Cl)ccc23)CC1	none (no result: RAD54 branch, E-selectin induc, PglD inh)
CN1/C(=C\C=O)C(C)(C)c2ccccc21	none (no result: RAD54 branch, PglD inh)
CCn1c(SCC(=O)N(C)Cc2ccc(OC)c(F)c2)nc2cc(S(N)(=O)=O)ccc21	E-selectin induc 42
COc1ccc(CN(C)C[C@H]2Oc3c(NC(=O)NC(C)C)cccc3C(=O)N([C@@H](C)CO)C[C@@H]2C)cc1	none
O=C(O)CN1C(=O)/C(=C\c2cc(Br)ccc2OCc2ccc(Cl)cc2)SC1=S	E-selectin induc 49
Nc1nn2c(-c3ccccc3)cc(=O)[nH]c2c1N=Nc1ccc(O)cc1	none (no result: E-selectin induc)
C(=N\Nc1nc2ccccc2[nH]1)/c1ccc2c(c1)OCO2	none (no result: RAD54 branch, PglD inh)
O=c1oc2ccccc2c(N2CCC(c3ccccc3)CC2)c1[N+](=O)[O-]	none (no result: RAD54 branch, E-selectin induc, PglD inh)
NS(=O)(=O)c1ccc(N/C=C\C(=O)c2cccc3ccccc23)cc1	none (no result: RAD54 branch, RAD52 anneal inh, PglD inh, rRNA inh HTS)
COc1ccccc1C#Cc1ccc([C@@H]2[C@@H](CO)N3CCCCN(C(=O)C4CCCC4)C[C@H]23)cc1	RAD52 anneal inh 62 (no result: XiGFP reactiv, E-selectin induc, rRNA inh HTS)
C/C=C/c1ccc([C@H]2[C@@H](C#N)N(C(=O)c3cccnc3)[C@H]2CO)cc1	none
O=C(NC[C@H]1CC[C@H]2[C@H](CN2Cc2cccc(Cl)c2)O1)C1CCC1	RAD52 anneal inh 67 (no result: XiGFP reactiv, RAD54 branch, E-selectin induc, PglD inh, rRNA inh HTS)
Cc1ccc(S(=O)(=O)N2C[C@@H](O)COC[C@H]3O[C@@H](CC(=O)NCC4CCCCC4)CC[C@@H]32)cc1	RAD52 anneal inh 53
O=S1(=O)N[C@@H](Cc2ccccc2)COc2cccc(N3CCN(Cc4ccccc4F)CC3)c21	none (no result: RAD54 branch, PglD inh)
CC(C)OP(=O)(c1ccc(N(C)C)cc1)C(Nc1ccccc1)c1ccccc1 (stereo unspecified)	rRNA inh HTS -27.4 (no result: RAD54 branch, E-selectin induc, PglD inh)
CCN(CC)c1ccc(S(=O)(=O)N2CCOCC2)cc1NC(=O)CN1C(=O)NC2(CCCC2)C1=O	E-selectin induc 62.6
O=C(C[n+]1ccc(/C=C/c2ccccc2)cc1)c1ccc2c(c1)OCCO2	RAD52 anneal inh 76
Cc1ccc([C@H]2C(C(=O)O)=CC[C@@H](c3ccc(C)cc3)N2S(=O)(=O)c2ccccc2C)cc1	rRNA inh HTS -39
Cc1ccc(-n2ncc3c(=O)[nH]c(SC(C)C)nc32)cc1	E-selectin induc 128
C[C@@H]1CCCCO[C@@H](CN(C)C(=O)Nc2ccccc2)[C@H](C)CN([C@H](C)CO)C(=O)c2cc(NC(=O)Nc3cccc4ccccc34)ccc2O1	none
